Reference: ChEMBL document CHEMBL3112482, “Nonclassical antifolates, part 5. Benzodiazepine analogs as a new class of DHFR inhibitors: synthesis, antitumor testing and molecular modeling study” (Eur J Med Chem, 2014)

Assays:
Assay type in all cases: functional
Leukemia cell [1] = test: Ratio of 5-FU TGI to compound TGI for human leukemia cells
Leukemia cell [2] = test: Ratio of 5-FU LC50 to compound LC50 for human leukemia cells
Summary of the method: (§1)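 Compounds passing the NCI single-dose primary screen were retested across the 60 human tumour cell lines (nine subpanels) over a 5-log dose range. GI50, TGI and LC50 were recorded for each cell line, with 5-fluorouracil run as the reference drug. Subpanel values for compound and 5-FU were then compared.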

HCT-15 = test: Growth inhibition of human HCT15 cells at 10 uM after 48 hrs; conditions: HCT-15, 48 h, read-out: GI
Summary of the method: (§2)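 Single-dose primary screen in the NCI 60 human tumour cell line panel, run at the NCI facility. The panel covers nine subpanels: leukaemia, non-small cell lung, colon, CNS, melanoma, ovarian, renal, prostate and breast. Read-out was percent growth of treated cells, shown as a mean graph and reported as percent growth inhibition.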

Melanoma cell [3] = test: Ratio of 5-FU GI50 to compound GI50 for human melanoma cells; summary of the method: as §1
Cancer cell lines [4] = test: Ratio of 5-FU LC50 to compound LC50 for human CNS cancer cells; summary of the method: as §1
Cancer cell lines [5] = test: Ratio of 5-FU LC50 to compound LC50 for human breast cancer cells; summary of the method: as §1
Cancer cell lines [6] = test: Ratio of 5-FU GI50 to compound GI50 for human renal cancer cells; summary of the method: as §1
Cancer cell lines [7] = test: Ratio of 5-FU TGI to compound TGI for human ovarian cancer cells
Cancer cell lines [8] = test: Ratio of 5-FU LC50 to compound LC50 for human prostate cancer cells; summary of the method: as §1
Cancer cell lines [9] = test: Ratio of 5-FU TGI to compound TGI for human breast cancer cells
[10] = Cytotoxicity against human melanoma cells at 10 uM after 48 hrs; conditions: Melanoma cell; for CC50: read-out: LC50 (the source's name); summary of the method: as §2
Melanoma cell [11] = test: Ratio of 5-FU LC50 to compound LC50 for human melanoma cells; summary of the method: as §1
HL-60(TB) = test: Growth inhibition of human HL-60(TB) cells at 10 uM after 48 hrs; conditions: HL-60, 48 h, read-out: GI
Summary of the method: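 NCI 60-cell-line human tumour panel covering nine subpanels (leukaemia, non-small cell lung, colon, CNS, melanoma, ovarian, renal, prostate, breast), run at the NCI facility. Primary screen tested a single dose of each compound. Read-out was percent growth of treated cells versus untreated cells, reported from the mean graph as percentage growth inhibition.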

[12] = Cytotoxicity against human breast cancer cells at 10 uM after 48 hrs; conditions: Cancer cell lines; summary of the method: as §2
MDA-MB-435 = test: Growth inhibition of human MDA-MB-435 cells at 10 uM after 48 hrs; conditions: MDA-MB-435, 48 h, read-out: GI; summary of the method: as §2
[13] = Growth inhibition of human UACC257 cells at 10 uM after 48 hrs; conditions: UACC-257, 48 h, read-out: GI
Summary of the method: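 NCI 60-cell-line disease-oriented human tumor panel, single-dose primary screen at 10 µM. Data given as mean-graph percent growth of treated cells, reported as percent growth inhibition (GI %).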

[14] = Cytotoxicity against human non-small cell lung cancer cells at 10 uM after 48 hrs; conditions: Cancer cell lines; for CC50: read-out: LC50 (the source's name); summary of the method: as §2
786-0 = test: Growth inhibition of human 786-0 cells at 10 uM after 48 hrs; conditions: 786-0, 48 h, read-out: GI; summary of the method: as §2
Cancer cell lines [15] = test: Ratio of 5-FU GI50 to compound GI50 for human ovarian cancer cells; summary of the method: as §1
DU-145 = test: Growth inhibition of human DU145 cells at 10 uM after 48 hrs; conditions: DU-145, 48 h, read-out: GI; summary of the method: as §2
Cancer cell lines [16] = test: Ratio of 5-FU LC50 to compound LC50 for human non-small cell lung cancer cells; summary of the method: as §1
OVCAR-8 = test: Growth inhibition of human OVCAR8 cells at 10 uM after 48 hrs; conditions: OVCAR-8, 48 h, read-out: GI; summary of the method: as §2
Leukemia cell [17] = test: Ratio of 5-FU GI50 to compound GI50 for human leukemia cells; summary of the method: as §1
[18] = Growth inhibition of human HOP92 cells at 10 uM after 48 hrs; conditions: HOP-92, 48 h, read-out: GI; summary of the method: as §2
Cancer cell lines [19] = test: Ratio of 5-FU TGI to compound TGI for human prostate cancer cells
Cancer cell lines [20] = test: Ratio of 5-FU GI50 to compound GI50 for human non-small cell lung cancer cells; summary of the method: as §1
[21] = Cytotoxicity against human renal cancer cells at 10 uM after 48 hrs; conditions: Cancer cell lines
Cancer cell lines [22] = test: Ratio of 5-FU GI50 to compound GI50 for human breast cancer cells; summary of the method: as §1
[23] = Cytotoxicity against human CNS cancer cells at 10 uM after 48 hrs; conditions: Cancer cell lines; for CC50: read-out: LC50 (the source's name)
A498 = test: Growth inhibition of human A498 cells at 10 uM after 48 hrs; conditions: A498, 48 h, read-out: GI; summary of the method: as §2

Row | SMILES | Ratio (Leukemia cell [1]) | RatioLC50 (Leukemia cell [2]) | RatioGI50 (Melanoma cell [3]) | RatioLC50 (Cancer cell lines [4]) | RatioLC50 (Cancer cell lines [5]) | RatioGI50 (Cancer cell lines [6]) | Ratio (Cancer cell lines [7]) | RatioLC50 (Cancer cell lines [8]) | Ratio (Cancer cell lines [9]) | GI50 [10] | TGI [10] | CC50 [10] | RatioLC50 (Melanoma cell [11]) | GI50 [12] | LC50 (concentration killing 50% of cells) [12] | TGI [12] | GI50 [14] | TGI [14] | CC50 [14] | RatioGI50 (Cancer cell lines [15]) | further results
1 | COc1cc(/C=C2\CCCC3=C(c4cc(OC)c(OC)c(OC)c4)Nc4ccccc4N=C32)cc(OC)c1OC | 11 | 11 | 11 | 11 | 11 | 11 | 11 | 11 | 11 | 1.7 µM | 5.6 µM | 71.4 µM | 11 | 2.9 µM | 89.4 µM | 48.2 µM | 2.8 µM | 28 µM | 73.6 µM | 11 | inhibition of growth at 10 µM (HCT-15): 93.9%; inhibition of growth at 10 µM (HL-60(TB)): 98.5%; inhibition of growth at 10 µM (MDA-MB-435): 96.8%; inhibition of growth at 10 µM [13]: 83.8%; inhibition of growth at 10 µM (786-0): 98.2%; inhibition of growth at 10 µM (DU-145): 95.1%; RatioLC50 (Cancer cell lines [16]): 11; inhibition of growth at 10 µM (OVCAR-8): 81.4%; RatioGI50 (Leukemia cell [17]): 11; inhibition of growth at 10 µM [18]: < 30%; Ratio (Cancer cell lines [19]): 11; RatioGI50 (Cancer cell lines [20]): 11; CC50 [21]: 68.4 µM; GI50 [21]: 2.3 µM; TGI [21]: 20 µM; RatioGI50 (Cancer cell lines [22]): 11; GI50 [23]: 6.8 µM; TGI [23]: 94.3 µM; CC50 [23]: > 100 µM
2 | COc1cc(/C=C2\CCCc3c2nc(N)nc3-c2cc(OC)c(OC)c(OC)c2)cc(OC)c1OC | 15 | 15 | 15 | 15 | 15 | 15 | 15 | 15 | 15 | 1.3 µM | 20 µM | > 100 µM | 15 | 2 µM | > 100 µM | 69.2 µM | 1.7 µM | 42.5 µM | > 100 µM | 15 | RatioLC50 (Cancer cell lines [16]): 15; inhibition of growth at 10 µM (A498): 99.5%; RatioGI50 (Leukemia cell [17]): 15; Ratio (Cancer cell lines [19]): 15; RatioGI50 (Cancer cell lines [20]): 15; CC50 [21]: > 100 µM; GI50 [21]: 1.8 µM; TGI [21]: 20.8 µM; RatioGI50 (Cancer cell lines [22]): 15; GI50 [23]: 3.3 µM; TGI [23]: > 100 µM; CC50 [23]: > 100 µM
